# Results as given in ChEMBL document CHEMBL4513216, “Probing the Open Global Health Chemical Diversity Library for Multistage-Active Starting Points for Next-Generation Antimalarials” (ACS Infect Dis, 2020).
# Test: Toxicity liver stage against HepG2, at 10uM
# Format: cell-based
# Set-up: test concentration 10 uM, cell line HepG2-A16-CD81EGFP
# Details: human, HepG2-A16-CD81EGFP cells; read-out: INHIBITION
# In short: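 Uninfected HepG2-A16-CD81EGFP cells, 3 × 10^3 per well, 1536-well, plated on prespotted compound at 10 μM final, parasite-free screening media added to match infected plates; puromycin 10 μM positive, DMSO 0.5% negative; run in parallel with 48 h PbLuc assay at 37 °C, 5% CO2; viability by CellTiter-Glo luminescence, normalized to controls.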
row,SMILES,cytotoxicity at 10 µM
1,O=C(CN1CCc2ccccc2C1)NCc1ccco1,6.32%
2,O[C@H]1COCCN(Cc2cccc3c2OCO3)C1,-3.04%
3,CO[C@H]1COCCN(C(=O)c2ccc(F)cc2)C1,0.287%
4,CCOCc1nc(N2CCCC2)sc1C(=O)NCc1ccco1,-1.89%
5,CCOCCCNC(=O)C1(C)CCC(=O)N1c1ccccc1OC (configuration not stated),2.89%
6,CN1CCCN(c2ncnc(N3CCOCC3)c2N)CC1,1.08%
7,CN1CC[C@H](N(Cc2ccccc2)Cc2ccccc2)C[C@H](O)C1,-5.96%
8,COC1CCN(C(=O)COC(C)=O)CC(=O)N(C)c2ccccc21 (configuration not stated),3.17%
9,COc1ccc(C(=O)Nc2n[nH]c(C3CCCO3)n2)cc1 (configuration not stated),-2.46%
10,O=C(CNC(=O)c1c[nH]c2ccccc12)NCCCn1ccnc1,-11.1%
11,CSCC(C)(O)CNS(=O)(=O)c1cccc(C)c1 (configuration not stated),-2.85%
12,CC(=O)N1CCN(c2cnnc(N3CCCC3)c2)CC1,8.19%
13,CCN1C(=O)CCCC12CCCN(C(=O)c1ccoc1C)C2 (configuration not stated),-11.8%
14,CCO[C@@H]1CC[C@H]2[C@H]1OCCN2C(=O)c1ccc(OC)c(F)c1,15.7%
15,O=C1CCCN1Cc1ncn2c1CN(C(=O)Cc1cccs1)CCC2,5.26%
16,COc1ccc(-n2nnc(C(=O)O)c2-c2ccccn2)cc1,13.7%
17,Cc1nc2c(N(C)Cc3ccnn3C)nc(N)nc2n1C,-7.42%
18,CCn1ncc(S(=O)(=O)NC(C)c2cc(OC)ccc2OC)c1C (configuration not stated),-4.48%
19,O=C(CCS(=O)(=O)c1ccccc1)NCCCn1cccn1,12%
20,CCOCCCNC(=O)c1cc(C)nc(N2CCCC2)n1,1.11%
21,COc1ccccc1OCCc1nnc(NC(=O)C2CC23CCC3)s1 (configuration not stated),1.26%
22,CC(=O)N1CCC(c2ncc(C(=O)Nc3ccc(F)cc3)c(C)n2)CC1,7.29%
23,COCCN1CCCC1c1ccnc(-c2ccccc2)n1 (configuration not stated),1.09%

row,SMILES,cytotoxicity at 10 µM
1,CC(C)c1nc(O)c2nnn(C[C@H]3CCCN(Cc4ccsc4)C3)c2n1,1.8%
2,Cc1nc(CCC(=O)NCC(N)=O)cc(C2CCNCC2)n1,-3.03%
3,C[C@]1(O)CCN(Cc2c[nH]cn2)C[C@@H]1Oc1cccc(F)c1,-5.72%
4,O=C(c1ccc2c(c1)CCC2)N1CC[C@H](O)[C@]2(CCCO2)C1,-8.97%
5,c1cc2nccc(CC3CCCN(Cc4ncc[nH]4)CC3)c2cn1 (configuration not stated),-2.06%
6,Cc1ccc(C(=O)Nc2ccc3c(c2)N(C)CCN(C)C3)c(=O)[nH]1,-2.17%
7,CN1CCOC(C(=O)Nc2nc(-c3ccc4c(c3)CCC4)n[nH]2)C1 (configuration not stated),-7.53%
8,CS(=O)(=O)NC1CCN(C(=O)CCC2CCCO2)CC1 (configuration not stated),-0.367%
9,Cn1ccnc1CNC1CCCOc2c1ccc1ccccc21 (configuration not stated),13.3%
10,CCc1nc2n(n1)CC(NCC1=Cc3ccc(OC)cc3OC1)CC2 (configuration not stated),4.02%
11,CCNC(=O)CN(CC)C(=O)c1csc(Cc2ccccc2F)n1,7.6%
12,COC(=O)C(NC(=O)c1cc(C)ccc1C)c1cccnc1 (configuration not stated),-39.7%
13,CNS(=O)(=O)c1ccc(CNC(=O)NCc2cc[nH]n2)cc1,1.91%
14,CCN(CC)CCCC(C)NC(=O)c1ccccc1-n1cccn1 (configuration not stated),15.9%
15,CCOCCC(=O)NCC(C)c1ccsc1 (configuration not stated),15.1%
16,CC(NC(=O)COc1ccccc1I)C1CC1 (configuration not stated),2.72%
17,CN1CCC(C(=O)N2CCCN(c3cccnn3)CC2)C1 (configuration not stated),-8.82%
18,Cc1cc(CNc2ccc(CC(=O)N(C)c3ccccc3)cc2)no1,-13.9%
19,Cc1ccc(CNCc2c(C)nn(C)c2N(C)C)cn1,4.65%
20,O=C(NC1(c2nnn(CC3CCCO3)n2)CCCC1)c1ccccc1 (configuration not stated),13.2%
21,O=C(CN1CCCC1Cn1cncn1)Nc1nccs1 (configuration not stated),4.1%
22,CCc1cc(CNC(=O)N2CCN(c3nc(C)c(C)s3)CC2)on1,-11.6%
23,O=C(NCCCOC1CCOC1)NC(C1CC1)C1CC1 (configuration not stated),-5.36%

row,SMILES,cytotoxicity at 10 µM
1,Cn1cc(NC(=O)CCCc2cccs2)c(=O)n(C)c1=O,5.55%
2,CCOC(C(=O)N1CCn2c(CC)nnc2C1)c1ccccc1 (configuration not stated),4.48%
3,O=C(c1cccnc1O)N(CCO)Cc1cc(Br)ccc1F,6.27%
4,CCc1sc(-c2nnc(CNC(C)Cn3cc(C)cn3)o2)cc1C (configuration not stated),0.493%
5,CC1(C)CN=C(N2CCN(CC3CCOC3)CC2)S1 (configuration not stated),11.7%
6,CC(Cn1cccn1)NCC(=O)N(C)Cc1ccsc1 (configuration not stated),-7.32%
7,CC(=O)NCCc1ccc(S(=O)(=O)Nc2ccc(C)c(F)c2)s1,5.72%
8,CSCc1cc(C(=O)NC2(C#N)CC2)ccc1F,-10.5%
9,COc1ccccc1N1CCN(Cc2cnc3c(c2)c(C)nn3C)CC1,-0.949%
10,Cc1nc(CNC(=O)Nc2ccc3c(c2)CCCN3C)sc1C,-3.68%
11,CCOC(=O)C1CCN(C(=O)Cc2c(C)nc(C)[nH]c2=O)CC1,16.6%
12,CCNC(=O)NC(=O)CN1CCOC(c2ccccc2Cl)C1 (configuration not stated),6.58%
13,O=C(Nc1ccccn1)NC(CCCO)c1ccccc1 (configuration not stated),3.72%
14,Cc1occc1C(=O)Nc1cc(N2CCNC2=O)ccc1Cl,8.56%
15,CNc1nc(CNC(=O)Nc2ccccc2OC(C)C)cs1,-12.1%
16,Cc1nc(CN2CCc3cncnc3C2)oc1C,-12%
17,CCc1nnc(C(C)N2CCCN(C(=O)Oc3ccccc3)CC2)o1 (configuration not stated),2.79%
18,Cn1nc(CNc2ncccn2)c2c1CN(c1cnccn1)CC2,-107%
19,O=S(=O)(C1CC1)N1CCc2ncnc(N3CCOCC3)c2CC1,-109%
20,O=S(=O)(C1CC1)N1CCC2(COCc3cnc(-c4cccnc4)nc32)C1 (configuration not stated),-115%
21,Cn1cc(C2COC3(CCN(C(=O)c4cccc(O)c4)CC3)C2)cn1 (configuration not stated),-73.3%
22,c1cc(-c2nnn3c2COC(CNCc2nccs2)C3)ccn1 (configuration not stated),1.94%
23,OCC1(CCOc2ccccc2)CCN(c2ccc(Cl)cn2)CC1,-43.4%

row,SMILES,cytotoxicity at 10 µM
1,O=C1NCCCc2[nH]c(Cc3cccc(Cl)c3)nc21,13%
2,Cc1cc(N2CCN(Cc3ccccc3)CC(O)C2)nc(N)n1 (configuration not stated),1.06%
3,Cc1cccn2c(CNC(C)CCn3cccn3)cnc12 (configuration not stated),21.6%
4,CC(C)N1CCC(CC(=O)NCC2OCCc3ccccc32)CC1 (configuration not stated),-4.65%
5,COCc1cc(NCCc2ccc(OC)cc2)n2nccc2n1,0.266%
6,CN(Cc1cc(C(C)(C)C)n[nH]1)C(=O)CCC(=O)NC1CCCC1,-2.12%
7,O=C(O)c1ccc(N2CCC(Oc3cccc(F)c3)CC2)nc1,-60.7%
8,COc1ccccc1C(=O)N1CCN(C(=O)CCCc2cn[nH]c2)CC1,2.68%
9,O=C(NN1CCCc2ccccc21)c1c[nH]c(=O)[nH]1,8.73%
10,CC(=O)NCc1cc2n(n1)CCN(Cc1cc(-c3ccccc3)no1)C2,7.12%
11,Cc1cc(C)n(-c2ccc(C(=O)NCC(CO)Cc3ccco3)cc2)n1 (configuration not stated),3.62%
12,Cc1nc(S(=O)(=O)N2CCc3[nH]nc(CCC(C)C)c3C2)cn1C,10.2%
13,CCCOC1CCCN(C(=O)c2ccnnc2)C1 (configuration not stated),-20.6%
14,CCc1ocnc1C(=O)N1CCC2(CCCN(CC(C)(C)C)C2=O)C1 (configuration not stated),7.79%
15,O=C1CCCc2occ(C(=O)N3CCCC4(CCNC4)C3)c21 (configuration not stated),9.15%
16,CC(=O)Nc1ccc(Cl)c(C(=O)N(C)C(C)c2ccncn2)c1 (configuration not stated),-42.6%
17,COC(=O)CN1CCCn2nc(CCC(=O)N3CCCC3)cc2C1,-204%
18,Cc1n[nH]c(C)c1C1COCCN1C(=O)c1ccc2c(c1)CCO2 (configuration not stated),-4.01%
19,CCC1CN(C(=O)c2cccc(OCc3cscn3)c2)CCO1 (configuration not stated),-7.51%
20,COCCN1CCCC1Cn1nc(C)cc1C (configuration not stated),1.31%
21,CCn1ccnc1CN1CCCN(C(=O)c2cc(C)nn2CC)CC1,-5.89%
22,c1cnnc(N2CCCC2CNCc2csc(-c3ccco3)n2)c1 (configuration not stated),-8.42%
23,COC(=O)c1ccc(N2CCN(CCN3CCOCC3)C(C)C2)cc1 (configuration not stated),-13.6%

row,SMILES,cytotoxicity at 10 µM
1,Cc1nn(C)c(C)c1C1CCCN1Cc1nc(-c2ccco2)oc1C (configuration not stated),-4.27%
2,Cc1ccc(-n2nnc(C(=O)NS(C)(=O)=O)c2C2CC2)cc1,-13.9%
3,CCOc1cc(C)ccc1NC(=O)N(C)Cc1cnn(C)c1,-7.15%
4,COc1ccc(CC(=O)N(C)Cc2nnc3ccccn23)cc1,5.44%
5,c1cc(CC2CCCNC2)nc(NCCc2cnccn2)c1 (configuration not stated),3.64%
6,O=C([C@@H]1CC[C@@H]2[C@@H](CCN2CCOCc2ccccc2)O1)N1CCCC1,-110%
7,CC(NCc1ccc(OCC(N)=O)cc1)c1ccc(Cl)cc1Cl (configuration not stated),13.1%
8,CN(Cc1cccnc1)[C@@H]1CN(C(=O)NC2CC2)[C@@H]2CCCO[C@H]12,2.75%
9,O=C(CN1CC(c2nc(-c3cccs3)no2)C1)NCC1CCCO1 (configuration not stated),-1.47%
10,Cc1cc(C(=O)N2C[C@@H]3OCCN(CCN4CCCC4)[C@@H]3C2)c(C)o1,-74.8%
11,O=C1CC(c2ccccc2)C2(CCN(C(=O)c3ccncc3F)CC2)N1 (configuration not stated),-76.9%
12,CS(=O)(=O)N1CCO[C@H]2[C@@H](Oc3ncccc3F)CC[C@@H]21,-2.54%
13,O=C(NCC1OCCc2cn(CC3CCOCC3)nc21)c1ccncc1 (configuration not stated),-78%
14,CCOCc1nn(C)c2c1CN(Cc1cccs1)CC2,-101%
15,Cc1oncc1C(=O)N1CCc2ncnc(-c3cnn(C)c3)c2CC1,7.07%
16,CC(C)CNC(=O)N1CC[C@@H]2CN(Cc3cccnc3)S(=O)(=O)[C@@H]2CC1,-93.6%
17,NC1(c2nc(C(F)(F)F)cc(=O)[nH]2)CCCC1,19.1%
18,O=C(Nc1ccccc1)N1CCC(n2cc3[nH]cccc-3c2=O)CC1,-3.73%
19,COCCN1C(=O)[C@@H]2CC[C@H]1CN(S(=O)(=O)c1cccc(Cl)c1)C2,20.5%
20,COc1ccc(C2CC(=O)c3c(O)cc(O)cc3O2)cc1O (configuration not stated),-2.66%
